Data reported in ChEMBL document CHEMBL5344415, “Synthesis and Characterization of Phenylalanine Amides Active against Mycobacterium abscessus and Other Mycobacteria” (J Med Chem, 2023).
In brackets after ≈: the same amount, converted by molar mass.

Key:
[1] = tested on: Mycobacteroides abscessus; assay: Antibacterial activity against Mycobacterium abscessus Bamboo harboring inactive clarithromycin-sensitive erm41 C28 sequevar assessed as bacterial growth inhibition incubated for 3 days in 7H9 medium by optical density based method; format: functional; conditions: 72 h, time 3 day
[2] = tested on: Mycobacteroides abscessus; assay: Antibacterial activity against Mycobacterium abscessus ATCC 19977 expressing tomato RFP assessed as bacterial growth inhibition incubated for 3 days in MHII medium by RFP fluorescence based broth microdilution method; format: functional; conditions: ATCC 19977, 72 h, time 3 day
In short: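 Broth microdilution in MHII broth with 0.05 % Tween 80, against the RFP-expressing strain. Twofold nine-point dilution series. Inoculum 5 x 10⁵ cells/mL from a mid-log preculture. Incubated 3 days at 37 °C. Read-out by RFP fluorescence (ex 544/em 590 nm). Controls were 1 % DMSO and 100 μM amikacin. MIC₉₀ from duplicates, averaged.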

[3] = tested on: Mycobacterium tuberculosis; assay: Antibacterial activity against Mycobacterium tuberculosis H37Rv ATCC 27294 assessed as bacterial growth inhibition incubated for 7 days in 7H9 medium by optical density based microplate reader analysis; format: functional; conditions: H37Rv ATCC 27294, 168 h, time 7 day
In short: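 Compounds serially diluted in flat-bottom 96-well plates. Mid-log culture mixed in to a final OD₆₀₀ of 0.05. Sealed plates incubated in humidified boxes at 37 °C for 7 days with shaking at 80 rpm. Turbidity read at 600 nm. MIC₉₀ taken from dose–response curves. Two biological replicates, averaged.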

[4] = tested on: Mycolicibacterium smegmatis; assay: Antibacterial activity against Mycobacterium smegmatis mc2 155 expressing tomato RFP assessed as bacterial growth inhibition incubated for 3 days in 7H9 medium by RFP fluorescence based broth microdilution method; format: functional; conditions: mc2 155, 72 h, time 3 day
In short: (§1)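 Broth microdilution in 7H9 with 10 % ADS and 0.05 % Tween 80. Twofold nine-point dilution series. Inoculum 5 x 10⁵ cells/mL taken from a mid-log preculture. Incubation at 37 °C, 3 days for M. smegmatis and M. abscessus, 5 days for M. intracellulare. Read-out by RFP fluorescence (ex 544/em 590 nm). Controls were 1 % DMSO and 100 μM amikacin. MIC₉₀ from duplicates, averaged.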

[5] = tested on: Mycobacteroides abscessus; assay: Antibacterial activity against Mycobacterium abscessus ATCC 19977 expressing tomato RFP assessed as bacterial growth inhibition incubated for 3 days in 7H9 medium by RFP fluorescence based broth microdilution method; format: functional; conditions: ATCC 19977, 72 h, time 3 day; in short: as §1
[6] = tested on: A-375; assay: Cytotoxicity against human A-375 cells assessed as reduction in cell viability incubated for 72 hrs by SRB assay; format: toxicity, cell-based
[7] = tested on: Mycobacteroides abscessus; assay: Antibacterial activity against Mycobacterium abscessus ATCC 19977 expressing tomato RFP infected in human THP-1 cells assessed as bacterial growth inhibition incubated for 4 days in RPMI medium by RFP fluorescence based assay; format: functional; conditions: ATCC 19977, 96 h, time 4 day
In short: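 RFP M. abscessus washed, moved into RPMI, filtered through 5 µm and opsonised with 10 % human serum for 30 min. THP-1 cells infected at MOI 5:1 with PMA 40 ng/mL for 4 h at 37 °C, then washed. Infected cells (1x10⁵/well) given a ten-point twofold series. Incubated 4 days at 37 °C, 5 % CO₂. Cells PFA-fixed and DAPI-stained. RFP quantified by imaging. Controls were DMSO and 1.5 µM bedaquiline. Duplicate.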

[8] = tested on: Mycobacterium intracellulare; assay: Antibacterial activity against Mycobacterium intracellulare ATCC 35761 expressing tomato RFP assessed as bacterial growth inhibition incubated for 5 days in 7H9 medium by RFP fluorescence based broth microdilution method; format: functional; conditions: ATCC 35761, 120 h, time 5 day; in short: as §1
[9] = tested on: A2780; assay: Cytotoxicity against human A2780 cells assessed as reduction in cell viability incubated for 72 hrs by SRB assay; format: toxicity, cell-based
[10] = tested on: HeLa; assay: Cytotoxicity against human HeLa cells assessed as reduction in cell viability incubated for 72 hrs by SRB assay; format: toxicity, cell-based
[11] = tested on: NIH3T3; assay: (§2) Cytotoxicity against mouse NIH3T3 cells assessed as reduction in cell viability incubated for 72 hrs by SRB assay; format: toxicity, cell-based; conditions: nih3t3
[12] = tested on: HEK293; assay: Cytotoxicity against HEK293 cells assessed as reduction in cell viability incubated for 72 hrs by SRB assay; format: toxicity, cell-based, Homo sapiens
[13] = Kinetic solubility of compound in PBS at 0.78 to 500 uM measured immediately by nephelometric method; format: physicochemical; conditions: buffer, dose 0.78-500 µM
In short: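 DMSO stocks prediluted in DMSO, then diluted 1:50 into PBS (2 % DMSO final) and read immediately by nephelometry at 0.78–500 μM; blank-corrected data fitted by segmental regression; quadruplicates from one stock.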

[14] = tested on: HT-29; assay: Cytotoxicity against human HT-29 cells assessed as reduction in cell viability incubated for 72 hrs by SRB assay; format: toxicity, cell-based
[15] = tested on: MCF7; assay: Cytotoxicity against human MCF7 cells assessed as reduction in cell viability incubated for 72 hrs by SRB assay; format: toxicity, cell-based
[16] = tested on: Mycobacteroides abscessus; assay: Bactericidal activity against Mycobacterium abscessus ATCC 19977 assessed as reduction in viable bacteria at 3.13 uM incubated for 4 days by microplate dilution assay relative to control; format: functional; conditions: time 4 day
In short: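 After 4 days in the microplate dilution assay, 10 µl samples (undiluted or 1:100) were plated on 7H10 with glycerol, ADS and 400 µg/mL hygromycin. Colonies counted after 4 days at 37 °C. Done in triplicate. CFU/mL compared with the inoculum counted before incubation.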

[17] = as §2; format: toxicity, cell-based; conditions: mouse, NIH3T3 cells
[18] = tested on: Mycobacteroides abscessus; assay: Bactericidal activity against Mycobacterium abscessus ATCC 19977 assessed as reduction in viable bacteria at 6.25 uM incubated for 4 days by microplate dilution assay relative to control; format: functional; conditions: time 4 day
[19] = tested on: Mycobacteroides abscessus; assay: Antibacterial activity against MMV688845-resistant Mycobacterium abscessus Bamboo 845R-2.1 harboring rpoB/beta subunit P473L mutation assessed as bacterial growth inhibition incubated for 3 days by optical density based analysis; format: functional; conditions: Bamboo 845R-2.1, 72 h, time 3 day
In short: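 Tenfold-point twofold dilution series in 7H9, final DMSO 1 %. Final ranges typically 50–0.098 or 6.25–0.012 μM. Mid-log culture added to an initial OD₆₀₀ of 0.05 (5*10⁶ CFU/mL). Incubated 3 days at 37 °C with shaking at 110 rpm. Growth taken as OD₆₀₀ on day 3 minus day 0, as % of drug-free wells. MIC₉₀ read visually from the curves. Clarithromycin as control. Two biological replicates, averaged.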

Structure (SMILES)	MIC50 [1]	MIC90 [1]	MIC90 [2]	MIC90 [3]	MIC90 [4]	MIC90 [5]	EC50 [6]	MIC50 [7]	MIC90 [7]	MIC90 [8]	EC50 [9]	EC50 [10]	EC50 [11]	EC50 [12]	Kinetic_solubility [13]	EC50 [14]	EC50 [15]	Activity [16]	EC50 at 72 h [17]	Activity [18]	further results
O=C(N[C@H](Cc1ccccc1)C(=O)Nc1cc(F)ccc1N1CCS(=O)(=O)CC1)c1cccs1	0.43 µM (≈ 0.216 µg/mL)	6.5 µM (≈ 3.26 µg/mL)	3.13 µM (≈ 1.57 µg/mL)	0.78 µM (≈ 0.391 µg/mL)	1.56 µM (≈ 0.783 µg/mL)	6.25 µM (≈ 3.14 µg/mL)	> 30 µM	0.39 µM (≈ 0.196 µg/mL)	3.13 µM (≈ 1.57 µg/mL)	0.2 µM (≈ 0.1 µg/mL)	24 µM	> 30 µM	26.9 µM	> 30 µM	70 µM	> 30 µM	23.2 µM	–	–	–	–
O=C(N[C@H](Cc1ccccc1)C(=O)Nc1ccccc1N1CCS(=O)(=O)CC1)c1cccs1	0.24 µM (≈ 0.116 µg/mL)	1.7 µM (≈ 0.822 µg/mL)	3.13 µM (≈ 1.51 µg/mL)	0.2 µM (≈ 0.0967 µg/mL)	1.56 µM (≈ 0.754 µg/mL)	3.13 µM (≈ 1.51 µg/mL)	> 30 µM	0.78 µM (≈ 0.377 µg/mL)	6.25 µM (≈ 3.02 µg/mL)	0.1 µM (≈ 0.0484 µg/mL)	23.6 µM	> 30 µM	–	> 30 µM	62 µM	> 30 µM	> 30 µM	95%	> 30 µM	99%	–
O=C(N[C@H](Cc1ccc(O)cc1)C(=O)Nc1cc(F)ccc1N1CCS(=O)(=O)CC1)c1ccccc1F	1.1 µM (≈ 0.583 µg/mL)	13 µM (≈ 6.88 µg/mL)	6.25 µM (≈ 3.31 µg/mL)	0.78 µM (≈ 0.413 µg/mL)	6.25 µM (≈ 3.31 µg/mL)	6.25 µM (≈ 3.31 µg/mL)	> 30 µM	3.13 µM (≈ 1.66 µg/mL)	25 µM (≈ 13.2 µg/mL)	0.2 µM (≈ 0.106 µg/mL)	> 30 µM	> 30 µM	–	> 30 µM	158 µM	> 30 µM	> 30 µM	–	> 30 µM	–	–
CC[C@H]1OC(=O)[C@H](C)[C@@H](O[C@H]2C[C@@](C)(OC)[C@@H](O)[C@H](C)O2)[C@H](C)[C@@H](O[C@@H]2O[C@H](C)C[C@H](N(C)C)[C@H]2O)[C@](C)(OC)C[C@@H](C)C(=O)[C@H](C)[C@@H](O)[C@]1(C)O [CLARITHROMYCIN]	–	–	–	–	–	–	–	–	–	–	–	–	–	–	–	–	–	–	–	–	MIC90 [19]: 0.27 µM (≈ 0.202 µg/mL)
O=C(N[C@H](Cc1ccccc1)C(=O)Nc1cc(F)ccc1N1CCS(=O)(=O)CC1)c1ccccc1F	0.4 µM (≈ 0.205 µg/mL)	4.5 µM (≈ 2.31 µg/mL)	3.13 µM (≈ 1.61 µg/mL)	0.78 µM (≈ 0.401 µg/mL)	1.56 µM (≈ 0.801 µg/mL)	3.13 µM (≈ 1.61 µg/mL)	> 30 µM	0.39 µM (≈ 0.2 µg/mL)	3.13 µM (≈ 1.61 µg/mL)	0.1 µM (≈ 0.0514 µg/mL)	23.2 µM	> 30 µM	24.2 µM	> 30 µM	32 µM	> 30 µM	25.9 µM	–	–	–	–
O=C(N[C@H](Cc1ccccc1)C(=O)Nc1ccccc1N1CC[S+]([O-])CC1)c1cccs1	0.33 µM (≈ 0.154 µg/mL)	2 µM (≈ 0.935 µg/mL)	6.25 µM (≈ 2.92 µg/mL)	0.4 µM (≈ 0.187 µg/mL)	1.56 µM (≈ 0.729 µg/mL)	3.13 µM (≈ 1.46 µg/mL)	> 30 µM	3.13 µM (≈ 1.46 µg/mL)	25 µM (≈ 11.7 µg/mL)	0.1 µM (≈ 0.0468 µg/mL)	> 30 µM	> 30 µM	–	> 30 µM	271 µM	> 30 µM	> 30 µM	58%	> 30 µM	99%	MIC90 [19]: > 100 µM
